Measurements gathered from unrelated publications.
Each line is one published result; the experiments were not run side by side.
Effect on: metabolic stability
Species: mouse
Sample: liver microsomes

SMILES	tested at	pH	half-life [min]
CC(C)n1ncc2c(C(=O)NCC3(C)CNC3)cc(C3CC3)nc21	–	–	> 145
CC(C)C(=O)OCc1cc2[nH]c(=S)n(Cc3cccnc3)c(=O)c2cc1Cl	1 µM	pH 7.4	< 5
NC1=NN(c2ccc(Oc3ccccc3)c(S(=O)(=O)O)c2)C(=O)C1	1 µM	–	51.2
Cc1ccc(CCC(=O)Nc2nnc(S(N)(=O)=O)s2)cc1	–	–	> 120
O=c1c2cc(Cl)ncc2[nH]c(=S)n1Cc1cccnc1	1 µM	pH 7.4	89.7
O=c1c2ccc(Oc3cccc(OC(F)(F)F)c3)cc2[nH]c2cc(Cl)cc(F)c12	1 µM	pH 7.4	57
Nc1nnc(-c2ccccc2O)cc1N1CCN(Cc2ccc(N3CCC(CN4CCN(c5ccc6c(c5)C(=O)N(C5CCC(=O)NC5=O)C6=O)CC4)CC3)c(F)c2)CC1 (stereo not drawn)	1 mM	–	59
CCCCCCOc1ccc2c(=O)c3c([nH]c2c1)CCCC3	1 µM	pH 7.4	11.8
CC(=O)N1C[C@@H](C)[C@](O)(c2c(C)cc(-c3ccnc4[nH]cc(F)c34)cc2F)[C@@H](C)C1	–	–	3.5
O=c1c2ccc(OCc3ccc(OC(F)(F)F)cc3)cc2[nH]c2cc(Cl)cc(F)c12	1 µM	pH 7.4	> 60
C=CCn1c(=O)c2cnc(Nc3ccc(N4CCN(C)CC4)cc3)nc2n1-c1ccc2c(n1)[C@@](O)(CC)CC2	–	–	77
OCc1ccc(-c2nn(Cc3ccccc3)c3ccccc23)o1	–	–	3
O=c1c2cc(Cl)c(CO)cc2[nH]c(=S)n1Cc1cccnc1	1 µM	pH 7.4	29.5
CCCCCCCCCCCCCCCC(=O)NCCOC(=O)C[C@@H](CN)CC(C)C	1 µM	pH 7.4	95
C[C@@H]1CNC[C@H](C)[C@@]1(O)c1ccc(-c2ccnc3[nH]cc(F)c23)cc1Cl	–	–	9.1
O=c1c2c([nH]c3c(Oc4ccc(OC(F)(F)F)cc4)cccc13)CCCC2	1 µM	pH 7.4	> 60
C[C@@H]1CNC[C@H](C)[C@@]1(O)c1ccc(-c2ccnc3[nH]cc(F)c23)cc1	–	–	49
Cc1ccc2[nH]c(=S)n(Cc3cccnc3)c(=O)c2c1	1 µM	pH 7.4	4.9
CN1CCC(Oc2ccc3c(=O)c4c(F)cc(Cl)cc4[nH]c3c2)CC1	1 µM	pH 7.4	> 60
Cc1[nH]c(C)c(S(=O)(=O)Nc2ccc(C(F)(F)F)c(Cl)c2)c1C(=O)N1CCC(F)(F)C1	–	–	11.7
Cc1cc(-c2ccnc3[nH]cc(F)c23)cc(F)c1[C@@]1(O)[C@H](C)CN(C)C[C@@H]1C	–	–	1.7
NS(=O)(=O)c1nnc(NC(=O)CCC2CCC(F)(F)CC2)s1	–	–	> 120
O=c1c2ccc(Oc3ccc(OC(F)(F)F)cc3)cc2[nH]c2ccc(Cl)c(F)c12	1 µM	pH 7.4	> 60
NC(=NCCC[C@@H](C(=O)NCc1ccccc1)n1cc(-c2ccc(-c3ccccc3)cc2)nn1)c1ccc([N+](=O)[O-])o1	–	–	120
Cc1cc(-c2ccnc3[nH]cc(F)c23)ccc1[C@@]1(O)[C@H](C)CNC[C@@H]1C	–	–	8
CCN(CC)CCCOc1ccc2c(=O)c3c([nH]c2c1)CCCC3	1 µM	pH 7.4	> 60
CC(C)c1cc(C(=O)NCCN)c2cnn(C(C)C)c2n1	–	–	> 145
CC(C)(C)OC(=O)N1CCC(Oc2ccc3c(=O)c4c(Cl)cc(F)cc4[nH]c3c2)CC1	1 µM	pH 7.4	> 60
Cc1cc(-c2ccnc3[nH]cc(F)c23)cc(F)c1[C@@]1(O)[C@H](C)CN(C2CCS(=O)(=O)CC2)C[C@@H]1C	–	–	45.9
CCN(CC)CCNC(=O)c1c(C)[nH]c(/C=C2\C(=O)Nc3ccc(F)cc32)c1C	1 µM	pH 7.4	14
